Results: ChEMBL document CHEMBL2346615, “Design, synthesis, and molecular modelling of pyridazinone and phthalazinone derivatives as protein kinases inhibitors” (Bioorg Med Chem Lett, 2013)
pIC50: −log10 of the molar value.

What was measured:
[1] = biological target: T1, Casein kinase I isoform alpha (Sus scrofa, UniProt O19175); experiment: Inhibition of pig brain CK1 using RRKHAAIGpSAYSITA as substrate after 30 mins by scintillation counting analysis in presence of [gamma-33P]ATP
T1 sequence (O19175 whole entry): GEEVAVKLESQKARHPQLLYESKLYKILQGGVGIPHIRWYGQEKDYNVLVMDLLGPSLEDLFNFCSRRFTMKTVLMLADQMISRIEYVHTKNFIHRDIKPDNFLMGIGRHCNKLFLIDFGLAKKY

[2] = biological target: Dual specificity tyrosine-phosphorylation-regulated kinase 1A (Rattus norvegicus, UniProt Q63470); experiment: Inhibition of rat recombinant DYRK1A expressed in Escherichia coli using myelin basic protein as substrate after 30 mins by scintillation counting analysis in presence of [gamma-33P]ATP
[3] = biological target: Glycogen synthase kinase-3 (Sus scrofa, UniProt B2LUN4+I6LNT8); experiment: Inhibition of pig brain GSK-3alpka/beta using YRRAAVPPSPSLSRHSSPHQSpEDEEE as substrate after 30 mins by scintillation counting analysis in presence of [gamma-33P]ATP
[4] = biological target: Cyclin-dependent kinase 5/CDK5 activator 1 (Homo sapiens, UniProt Q00535); experiment: Inhibition of human recombinant CDK5/p25 after 30 mins by scintillation counting analysis in presence of [gamma-33P]ATP; format: protein-complex assay
Cyclin-dependent kinase 5/CDK5 activator 1, sequence (Q00535 whole entry): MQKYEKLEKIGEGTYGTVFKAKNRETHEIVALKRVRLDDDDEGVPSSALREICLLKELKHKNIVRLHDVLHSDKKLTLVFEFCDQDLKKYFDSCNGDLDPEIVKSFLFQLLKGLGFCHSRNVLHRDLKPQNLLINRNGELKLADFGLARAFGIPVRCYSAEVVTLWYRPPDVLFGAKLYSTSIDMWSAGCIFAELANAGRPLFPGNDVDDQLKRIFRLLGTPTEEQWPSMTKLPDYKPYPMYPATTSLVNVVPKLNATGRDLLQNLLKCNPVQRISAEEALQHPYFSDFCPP
Cyclin-dependent kinase 5/CDK5 activator 1, sequence (Q15078 whole entry, further chain): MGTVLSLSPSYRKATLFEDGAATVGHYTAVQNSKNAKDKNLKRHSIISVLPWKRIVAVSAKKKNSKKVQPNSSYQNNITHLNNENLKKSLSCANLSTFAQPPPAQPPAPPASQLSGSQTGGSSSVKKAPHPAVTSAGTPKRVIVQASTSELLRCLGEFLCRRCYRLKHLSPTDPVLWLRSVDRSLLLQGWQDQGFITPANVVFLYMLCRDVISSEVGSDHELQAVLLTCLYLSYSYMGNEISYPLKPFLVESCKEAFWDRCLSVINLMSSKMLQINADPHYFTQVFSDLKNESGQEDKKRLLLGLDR

HL-60 = experiment: Cytotoxicity against human HL60 cells after 48 hrs by MTT assay; format: functional, cell-based; settings: HL-60, 48 h
How it was run: (§1)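 Run in triplicate, with the mean reported; the IC50 for each cell line comes from non-linear regression with a 95% confidence interval.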

OVCAR-8 = experiment: Cytotoxicity against human OVCAR8 cells after 48 hrs by MTT assay; format: functional, cell-based; settings: OVCAR-8, 48 h; how it was run: as §1
SF-295 = experiment: Cytotoxicity against human SF295 cells after 48 hrs by MTT assay; format: functional, cell-based; settings: SF-295, 48 h; how it was run: as §1
HCT-116 = experiment: Cytotoxicity against human HCT116 cells after 48 hrs by MTT assay; format: functional, cell-based; settings: HCT-116, 48 h; how it was run: as §1

Row | Structure (SMILES) | pIC50 [1] | pIC50 [2] | IC50 [3] [µM] | pIC50 [4] | pIC50 (HL-60) | pIC50 (OVCAR-8) | pIC50 (SF-295) | pIC50 (HCT-116)
1 | CCCNc1n[nH]c(=O)c2ccccc12 | < 5.00 | < 5.00 | > 10 | < 5.00 |  |  |  | 
2 | O=C(Cc1ccccc1)Nc1n[nH]c(=O)c2ccccc12 | < 5.00 | < 5.00 | > 10 | < 5.00 |  |  |  | 
3 | CCCNc1n[nH]c(=O)cc1-c1ccccc1 | < 5.00 | < 5.00 | > 10 | < 5.00 |  |  |  | 
4 | O=c1cc(-c2ccccc2)c(NCc2ccccc2)n[nH]1 | < 5.00 | < 5.00 | > 10 | < 5.00 |  |  |  | 
5 | CN1CCC(Nc2cc(-c3ccccc3)c(=O)[nH]n2)CC1 | < 5.00 | < 5.00 | > 10 | < 5.00 |  |  |  | 
6 | CCCCCC(=O)N(C(=O)CCCCC)c1nnc(Cl)c2ccccc12 | < 5.00 | < 5.00 | > 10 | < 5.00 |  |  |  | 
7 | Nc1n[nH]c(=O)c2ccccc12 | < 5.00 | 5.39 | > 10 | < 5.00 | 5.05 | 4.93 | 5.22 | 4.90
8 | O=C(Nc1n[nH]c(=O)c2ccccc12)c1ccccc1 | < 5.00 | < 5.00 | > 10 | < 5.00 |  |  |  | 
9 | O=c1[nH]nc(NCCN2CCCCC2)cc1-c1ccccc1 | < 5.00 | < 5.00 | > 10 | < 5.00 |  |  |  | 
10 | CC(C)C(=O)Nc1n[nH]c(=O)c2ccccc12 | < 5.00 | < 5.00 | > 10 | < 5.00 |  |  |  | 
11 | CC(=O)N(C(C)=O)c1n[nH]c(=O)c2ccccc12 | < 5.00 | < 5.00 | > 10 | < 5.00 |  |  |  | 
12 | CC(=O)Nc1n[nH]c(=O)cc1-c1ccccc1 | < 5.00 | < 5.00 | > 10 | < 5.00 |  |  |  | 
13 | O=c1cc(-c2ccccc2)c(NCCN2CCCCC2)n[nH]1 | < 5.00 | < 5.00 | > 10 | < 5.00 |  |  |  | 
14 | CCCNc1cc(-c2ccccc2)c(=O)[nH]n1 | < 5.00 | < 5.00 | > 10 | < 5.00 |  |  |  | 
15 | CC(=O)Nc1cc(-c2ccccc2)c(=O)[nH]n1 | < 5.00 | 5.00 | 2.2 | < 5.00 | 4.94 | 4.85 | 5.12 | 4.81
16 | O=C(Cc1ccccc1)N(C(=O)Cc1ccccc1)c1nnc(Cl)c2ccccc12 | < 5.00 | < 5.00 | > 10 | < 5.00 |  |  |  | 
17 | CC(=O)Nc1n[nH]c(=O)c2ccccc12 | < 5.00 | < 5.00 | > 10 | < 5.00 |  |  |  | 
18 | O=C(Nc1cc(-c2ccccc2)c(Cl)nn1)c1ccccc1 | < 5.00 | < 5.00 | > 10 | < 5.00 |  |  |  | 
19 | O=C(Cc1ccccc1)Nc1nnc(Cl)c2ccccc12 | < 5.00 | < 5.00 | > 10 | < 5.00 |  |  |  | 
20 | O=c1[nH]nc(NCCN2CCCCC2)c2ccccc12 | < 5.00 | < 5.00 | > 10 | < 5.00 |  |  |  | 
21 | O=c1[nH]nc(NCc2ccccc2)cc1-c1ccccc1 | < 5.00 | < 5.00 | > 10 | < 5.00 |  |  |  | 
22 | CC(C)C(=O)N(C(=O)C(C)C)c1n[nH]c(=O)c2ccccc12 | < 5.00 | < 5.00 | > 10 | < 5.00 |  |  |  | 
23 | Nc1n[nH]c(=O)cc1-c1ccccc1 | < 5.00 | < 5.00 | > 10 | < 5.00 |  |  |  | 
24 | Nc1cc(-c2ccccc2)c(=O)[nH]n1 | < 5.00 | 5.22 | 8.1 | < 5.00 | 5.44 | 5.31 | 5.24 | 5.36
25 | O=C(Nc1cc(-c2ccccc2)c(=O)[nH]n1)c1ccccc1 | < 5.00 | < 5.00 | > 10 | < 5.00 |  |  |  | 
